Broadly, the MIC is the lowest concentration found to suppress growth. One may read the CC50 as the concentration that lowers cell viability or growth by half.

This note sets out measurements from ChEMBL document CHEMBL2401735, “Synthesis and cytotoxicity of novel (thiazol-2-yl)hydrazine derivatives as promising anti-Candida agents” (Eur J Med Chem, 2013).

Structures are written as SMILES. ≈ marks a conversion by molar mass, not a printed value.

A short description of data set [1]: Cytotoxicity against human Hep2 cells assessed as cell survival fraction at 5 ug/ml after 24 hrs by trypan blue exclusion assay (reference value: 97 to 98%). It is filed as cell-based. Particulars: HEp-2 cells, read-out: Survival.
The next data set relates to Candida albicans. Briefly: Anticandida activity against Candida albicans clinical isolate assessed as growth inhibition after 24 hrs by broth microdilution method. Format: functional. An outline of the steps:
(§1)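 Clinical Candida isolates subcultured for purity and optimal growth before testing; compounds dissolved in DMSO. Broth microdilution per NCCLS in Sabouraud dextrose broth, serial dilutions, inoculum about 10³/mL, with growth control and medium-only control; 24 h incubation at 37 °C. MIC is the lowest concentration giving complete visible inhibition.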
(In general: Dilution methods test growth across graded concentrations, often in twofold steps.)

Another data set concerns Staphylococcus warneri. Briefly: Antibacterial activity against Staphylococcus warneri assessed as growth inhibition after 18 to 22 hrs by broth microdilution method. Format: functional. An outline of the steps: (§2)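 Bacterial isolates subcultured for purity, identified conventionally. Broth microdilution per NCCLS in Mueller-Hinton II broth; plates with growth control (no compound) and medium-only control, incubated 18-22 h at 35 °C. MIC taken as lowest concentration giving complete growth inhibition by unaided eye.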

In the next data set the test system is Enterococcus faecalis. Briefly: Antibacterial activity against […] assessed as growth inhibition after 18 to 22 hrs by broth microdilution method. Format: functional. An outline of the steps:
as §2

Data set [2] deals with Streptococcus alpha-hemolyticus. Briefly: Antibacterial activity against Streptococcus alpha-hemolyticus assessed as growth inhibition after 18 to 22 hrs by broth microdilution method.
Data set [3] can be described thus: Cytotoxicity against human Hep2 cells assessed as cell survival fraction at 0.005 ug/ml after 24 hrs by trypan blue exclusion assay (reference value: 97 to 98%). Format: cell-based. The note with it: HEp-2 cells, read-out: Survival.
A further data set has as its system Staphylococcus aureus. Briefly: Antibacterial activity against Staphylococcus aureus assessed as growth inhibition after 18 to 22 hrs by broth microdilution method. It is filed as functional. A digest of the protocol: as §2
Another data set deals with Pichia kudriavzevii. Briefly: Anticandida activity against Candida krusei clinical isolate assessed as growth inhibition after 24 hrs by broth microdilution method. It is filed as functional. A digest of the protocol: as §1
Data set [4] is described as follows: Cytotoxicity against human Hep2 cells assessed as cell survival fraction at 100 ug/ml after 24 hrs by trypan blue exclusion assay (reference value: 97 to 98%). Format: cell-based. Particulars: HEp-2 cells, read-out: Survival.
In the next data set the test system is [Candida] sake. Briefly: Anticandida activity against Candida sake clinical isolate assessed as growth inhibition after 24 hrs by broth microdilution method. It is filed as functional. The note with it: Fermentozyma sake. A digest of the protocol: as §1
Data set [5] in a line: Cytotoxicity against human Hep2 cells assessed as cell survival fraction at 0.5 ug/ml after 24 hrs by trypan blue exclusion assay (reference value: 97 to 98%). It is filed as cell-based. The note with it: HEp-2 cells, read-out: Survival.
The nature of data set [6]: Cytotoxicity against human Hep2 cells assessed as cell survival fraction at 0.05 ug/ml after 24 hrs by trypan blue exclusion assay (reference value: 97 to 98%). The note with it: HEp-2 cells, read-out: Survival. It is filed as cell-based.
A further data set relates to Enterobacter sp. Briefly: Antibacterial activity against Enterobacter spp. assessed as growth inhibition after 18 to 22 hrs by broth microdilution method. It is filed as functional. An outline of the steps:
as §2

Data set [7] in a line: Cytotoxicity against human Hep2 cells assessed as cell survival fraction at 10 ug/ml after 24 hrs by trypan blue exclusion assay (reference value: 97 to 98%). Particulars: HEp-2 cells, read-out: Survival. It is filed as cell-based.
For another data set, the system named is Escherichia coli. Briefly: Antibacterial activity against Escherichia coli assessed as growth inhibition after 18 to 22 hrs by broth microdilution method. Format: functional. An outline of the steps:
as §2

The subject of a further data set is Proteus mirabilis. Briefly: Antibacterial activity against Proteus mirabilis assessed as growth inhibition after 18 to 22 hrs by broth microdilution method. It is filed as functional. A digest of the protocol: as §2
For another data set, the system named is Candida tropicalis. Briefly: Anticandida activity against Candida tropicalis clinical isolate assessed as growth inhibition after 24 hrs by broth microdilution method. It is filed as functional. A digest of the protocol: as §1
The nature of data set [8]: Cytotoxicity against human Hep2 cells assessed as cell survival fraction at 50 ug/ml after 24 hrs by trypan blue exclusion assay (reference value: 97 to 98%). Format: cell-based. The note with it: HEp-2 cells, read-out: Survival.
In a further data set the test system is Candida parapsilosis. Briefly: Anticandida activity against Candida parapsilosis clinical isolate assessed as growth inhibition after 24 hrs by broth microdilution method. The note with it: Lodderomyces parapsilosis. Format: functional. An outline of the steps: as §1
A further data set has as its system Klebsiella oxytoca. Briefly: Antibacterial activity against Klebsiella oxytoca assessed as growth inhibition after 18 to 22 hrs by broth microdilution method. It is filed as functional. An outline of the steps: as §2
The next data set concerns Nakaseomyces glabratus. Briefly: Anticandida activity against Candida glabrata clinical isolate assessed as growth inhibition after 24 hrs by broth microdilution method. It is filed as functional. A digest of the protocol: as §1
A short description of data set [9]: Cytotoxicity against human Hep2 cells assessed as reduction of cell viability after 24 hrs by trypan blue exclusion assay. Particulars: HEp-2 cells. Format: cell-based. A digest of the protocol: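 Hep2 cells in DMEM with 10% FBS, penicillin-streptomycin, 5% CO₂, 37 °C. Cells at 1 × 10⁵/mL exposed 24 h to seven concentrations (0.005-100 µg/mL), DMSO ≤0.5% final; controls were medium alone, DMSO, and 1 mM sodium nitroprusside. Cells scraped, allowed 30 min recovery, mixed 1:1 with 0.4% trypan blue, counted by hemocytometer by two operators.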

For data set [10], the system named is HEp-2. Briefly: Cytotoxicity against human Hep2 cells assessed as induction of vacuolization in proximity of mitochondria at 5 ug/ml after 24 hrs by transmission electron microscopic analysis. It is filed as cell-based. The note with it: hep-2, 24 h. A digest of the protocol:
(§3)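 Hep2 cells treated and then examined by transmission electron microscopy, with unexposed cells as controls. Samples stained with 0.1% tannic acid for 30 min and uranyl acetate (5 mg/mL) for 1 h at 25 °C, dehydrated in graded acetone, embedded in Epon-812. Ultrathin sections counterstained with uranyl acetate and lead citrate before viewing.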

Data set [11] has as its system HEp-2. Briefly: Cytotoxicity against human Hep2 cells assessed as appearance of finely granular cytoplasm at 5 ug/ml after 24 hrs by transmission electron microscopic analysis. Particulars: hep-2, 24 h. It is filed as cell-based. A digest of the protocol: as §3
In data set [12] the test system is HEp-2. Briefly: Cytotoxicity against human Hep2 cells assessed as cell survival at 100 ug/ml after 24 hrs by transmission electron microscopic analysis. Format: cell-based. Particulars: hep-2, 24 h. An outline of the steps:
as §3

As for `Clc1ccc(-c2csc(NN=C3CCCCCCC3)n2)c(Cl)c1`, the viability at 24 h, 5 ug/ml in data set [1] was determined as 90%. Further, the MIC was 0.5 µg/mL (≈ 1.36 µM) in the data set on Candida albicans; > 256 µg/mL in the data set with Staphylococcus warneri; > 256 µg/mL in the data set on Enterococcus faecalis; > 256 µg/mL in [2]; > 256 µg/mL in the data set with Staphylococcus aureus; 2 µg/mL (≈ 5.43 µM) in the data set on Pichia kudriavzevii. Also, the MIC in data set [Candida] sake is 2 µg/mL (≈ 5.43 µM); with Enterobacter sp. it was > 256 µg/mL; with Escherichia coli, > 256 µg/mL; in the data set on Proteus mirabilis it was > 256 µg/mL; with Candida tropicalis, 2 µg/mL (≈ 5.43 µM); with Candida parapsilosis, 8 µg/mL (≈ 21.7 µM). Further, the minimum inhibitory concentration (MIC) is > 256 µg/mL in the data set with Klebsiella oxytoca and 2 µg/mL (≈ 5.43 µM) in the data set with Nakaseomyces glabratus. Further, in data set [3], the viability at 24 h, 0.005 ug/ml amounted to 94%. Further, the viability at 24 h, 100 ug/ml in [4] was 0%. Also, the viability at 24 h, 0.5 ug/ml in data set [5] was 92.4%. In addition, the viability at 24 h, 0.05 ug/ml in data set [6] was 93%. For the same compound, in data set [7], the viability at 24 h, 10 ug/ml worked out at 87.5%. For the same compound, the viability at 24 h, 50 ug/ml in data set [8] came out at 0%. Also, the CC50 at 24 h in data set [9] is 41 µg/mL (≈ 111 µM).
With `CCCC/C(CC)=N/Nc1nc(-c2ccc(OC)cc2)cs1`, the viability at 24 h, 5 ug/ml in data set [1] came out at 81%. Moreover, the MIC was 0.25 µg/mL (≈ 0.788 µM) with Candida albicans; > 256 µg/mL with Staphylococcus warneri; > 256 µg/mL in the data set on Enterococcus faecalis; > 256 µg/mL in data set [2]; > 256 µg/mL with Staphylococcus aureus; 2 µg/mL (≈ 6.3 µM) in the data set on Pichia kudriavzevii. The MIC is 2 µg/mL (≈ 6.3 µM) in data set [Candida] sake; > 256 µg/mL in the data set with Enterobacter sp.; > 256 µg/mL in the data set with Escherichia coli; > 256 µg/mL in the data set on Proteus mirabilis; 2 µg/mL (≈ 6.3 µM) with Candida tropicalis; 2 µg/mL (≈ 6.3 µM) in the data set with Candida parapsilosis. In addition, the MIC was > 256 µg/mL in the data set with Klebsiella oxytoca and 0.5 µg/mL (≈ 1.58 µM) with Nakaseomyces glabratus. Also, the viability at 24 h, 0.005 ug/ml in data set [3] worked out at 93%. In addition, the viability at 24 h, 100 ug/ml in data set [4] came to 0%. The viability at 24 h, 0.5 ug/ml in data set [5] is 84%. Besides, in data set [6], the viability at 24 h, 0.05 ug/ml came to 90.2%. The viability at 24 h, 10 ug/ml in [7] turned out to be 70.2%. The viability at 24 h, 50 ug/ml in data set [8] was 0%. For the same compound, the CC50 at 24 h in [9] was 35 µg/mL (≈ 110 µM).
For the compound `C/C(=N\Nc1nc(-c2ccc(Cl)cc2Cl)cs1)C1CCCCC1`, the viability at 24 h, 5 ug/ml in data set [1] turned out to be 94%. Besides, the MIC with Candida albicans is 0.25 µg/mL (≈ 0.679 µM); in the data set with Staphylococcus warneri, > 256 µg/mL; in the data set on Enterococcus faecalis, > 256 µg/mL; in data set [2] it was > 256 µg/mL; with Staphylococcus aureus, > 256 µg/mL; in the data set on Pichia kudriavzevii, 2 µg/mL (≈ 5.43 µM). Besides, the MIC is 2 µg/mL (≈ 5.43 µM) in data set [Candida] sake; > 256 µg/mL in the data set on Enterobacter sp.; > 256 µg/mL with Escherichia coli; > 256 µg/mL with Proteus mirabilis; 2 µg/mL (≈ 5.43 µM) in the data set on Candida tropicalis; 2 µg/mL (≈ 5.43 µM) in the data set with Candida parapsilosis. In addition, the MIC was > 256 µg/mL in the data set on Klebsiella oxytoca and 2 µg/mL (≈ 5.43 µM) in the data set with Nakaseomyces glabratus. Also, the viability at 24 h, 0.005 ug/ml in data set [3] came out at 97.2%. The viability at 24 h, 100 ug/ml in data set [4] came out at 0%. Also, the viability at 24 h, 0.5 ug/ml in [5] came to 95%. The viability at 24 h, 0.05 ug/ml in data set [6] was 96%. Also, the viability at 24 h, 10 ug/ml in [7] was 88%. Further, the viability at 24 h, 50 ug/ml in data set [8] worked out at 0%. Also, the CC50 at 24 h in data set [9] was determined as 42 µg/mL (≈ 114 µM).
As to `Clc1ccccc1C(c1ccccc1)(c1ccccc1)n1ccnc1` [CLOTRIMAZOLE], the viability at 24 h, 5 ug/ml in data set [1] turned out to be 92.5%. Further, the viability at 24 h, 0.005 ug/ml in [3] was found to be 94.4%. For the same compound, the Activity entry in the data set on HEp-2 [10], in the data set on HEp-2 [11] and with HEp-2 [12] was “Toxic” each time. The viability at 24 h, 100 ug/ml in data set [4] was 0%. Moreover, the figures for the MIC (in data set [Candida] sake; with Candida tropicalis; with Nakaseomyces glabratus) were 4 µg/mL (≈ 11.6 µM), 2 µg/mL (≈ 5.8 µM) and 2 µg/mL (≈ 5.8 µM), respectively. The viability at 24 h, 0.5 ug/ml in [5] is 93.4%. For the same compound, the viability at 24 h, 0.05 ug/ml in data set [6] amounted to 93%. Further, the viability at 24 h, 50 ug/ml in data set [8] stood at 0%. The CC50 at 24 h in data set [9] stood at 38 µg/mL (≈ 110 µM).
